Screening results deposited in PubChem BioAssay by Broad Institute.
Only some compounds are listed: those with a hit (about 2.2% of all), similar ones and a draw of the others.
SIRT5 block: blocks human SIRT5 desuccinylation of peptide | AID 652115 | Purified SirT5, succinyl-peptide AMC, trypsin-coupled fluorescence | inhibition, % at 15 µM | actives 1.1% (n = 330,000); in the data active = inhibition above about 15%
FGF22 binding-1: binders of recombinant human FGF22 by thermal shift. activity (Tm shift, normalised), % at 9.99 µM. AID 651658. SYPRO orange fluorescence; percent of sucrose octasulfate shift, DMSO zero. actives 1.5% (n = 340,000);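 active = mean Tm shift, scaled 0 neutral to 100 positive control, at about 1.3% or above, every replicate too, limit read from the data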
ERAP1 inh: blocks human ERAP1 aminopeptidase activity; AID 652197; Q9NZ08; actives 0.15% (n = 340,000); inhibition, % at 10.7 µM; recombinant ERAP1, Leu-AMC fluorescence, 60 min;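 active = mean replicate inhibition of at least 30%, or all replicates individually reaching that 30% level; inactive = mean below 30% and not every replicate reaching it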;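 also: 0% = neutral control wells and 100% = L-leucinethiol positive control wells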
Target sequence (Q9NZ08 whole entry, looked up): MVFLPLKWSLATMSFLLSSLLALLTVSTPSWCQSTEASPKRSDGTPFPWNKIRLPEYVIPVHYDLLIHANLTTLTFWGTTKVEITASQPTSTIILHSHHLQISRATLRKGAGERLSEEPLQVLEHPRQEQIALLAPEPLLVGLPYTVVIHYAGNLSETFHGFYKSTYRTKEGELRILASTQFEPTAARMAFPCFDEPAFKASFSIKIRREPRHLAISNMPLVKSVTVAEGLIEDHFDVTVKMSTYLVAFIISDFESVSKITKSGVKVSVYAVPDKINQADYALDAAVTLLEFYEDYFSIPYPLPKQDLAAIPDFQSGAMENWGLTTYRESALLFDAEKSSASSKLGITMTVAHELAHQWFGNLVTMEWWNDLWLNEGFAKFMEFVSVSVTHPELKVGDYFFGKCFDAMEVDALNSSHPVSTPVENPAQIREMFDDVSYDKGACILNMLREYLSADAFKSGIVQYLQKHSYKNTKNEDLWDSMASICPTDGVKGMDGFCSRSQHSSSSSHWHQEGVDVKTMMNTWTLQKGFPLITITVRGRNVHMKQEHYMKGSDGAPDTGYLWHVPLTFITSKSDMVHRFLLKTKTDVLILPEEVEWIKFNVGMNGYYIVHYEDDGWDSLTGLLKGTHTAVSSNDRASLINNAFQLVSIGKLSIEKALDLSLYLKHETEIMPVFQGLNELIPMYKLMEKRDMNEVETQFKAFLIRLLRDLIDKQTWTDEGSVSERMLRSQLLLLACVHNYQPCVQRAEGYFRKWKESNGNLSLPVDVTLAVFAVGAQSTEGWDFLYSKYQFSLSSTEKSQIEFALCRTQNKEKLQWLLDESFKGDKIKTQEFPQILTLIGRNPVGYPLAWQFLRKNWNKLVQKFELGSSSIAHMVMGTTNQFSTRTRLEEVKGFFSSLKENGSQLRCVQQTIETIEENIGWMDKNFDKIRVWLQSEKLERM
PGC1a acetyl inh: PGC1a acetylation modulation, inhibitor mode | U2OS PGC1a acetylation, AlphaScreen anti-acetyl-lysine; with virally co-expressed GCN5 acetyltransferase | inhibition, % at 15.6 µM | actives 0.17% (n = 350,000) | AID 651687;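 active = every replicate shows inhibition of at least 40%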;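 also: 0% = neutral control wells and 100% = positive control wells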
FN deposition inh: fibronectin deposition inhibition; AH1F fibroblasts, Alexa488-fibronectin deposition fluorescence, overnight; inhibition, % at 12.6 µM; actives 0.086% (n = 350,000);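 active = mean inhibition across replicates of 30% or more, regardless of how many single replicates reach that level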;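 also: positive control wells lacked labelled fibronectin entirely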
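Schedule: 1 h cell adhesion before compound, then overnight fibronectin incubation; test system: AH1F fibroblast monolayer depositing Alexa488-labelled fibronectin into matrix; quantity: 10000 AH1F cells per well; probe or stimulus: fluorescent fibronectin at 24 nM final; signal: fluorescence, ex 485 nm, em 525 nm; evaluation: percent inhibition as loss of matrix-bound fibronectin fluorescence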
FGF22 binding-2: binds human FGF22 shifting its melting temperature; actives 2% (n = 1,000); shares compounds with FGF22 binding-1; recombinant FGF22 thermal shift, SYPRO orange fluorescence; thermal shift activity, °C (ΔTm) at 38 µM;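 active = fitted rise in melting shift crosses a set limit at or below the top valid dose tested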
SYPRO no-protein: counter-screen for FGF22 binders: compound-only thermal shift, no protein; AID 743019; AC50, µM (series often up to 38 µM); compound-only SYPRO orange thermal shift counter-screen; shares compounds with FGF22 binding-1; actives 2% (n = 1,000);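 active = rising signal whose fitted curve reaches the 0.54 level within the top valid dose, showing a melting point, actives reach about 13 µM in these data; inactive = the rest, including activity in the opposite direction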; also: value is where the raw curve crosses a fixed level and not half-maximal
Starred values were filed as active, the others as inactive; i = inactive; . = no result given; ! = not confirmed by another sample; [ ] = dose if it differs, or a comment.

SMILES	SIRT5 block	FGF22 binding-1	ERAP1 inh	PGC1a acetyl inh	FN deposition inh	others
CO[C@@H](CN(C)S(=O)(=O)c1cccc(Cl)c1)[C@@H](C)CN([C@@H](C)CO)S(=O)(=O)c1cccc(Cl)c1	4	1.5*	3	-15	-2	FGF22 binding-2=0.26;SYPRO no-protein=i
CC(=O)c1sc(NC(=O)c2cc(=O)c3ccccc3o2)nc1C	-21	5.1*	1	.	7	FGF22 binding-2=-0.077;SYPRO no-protein=i
CO[C@@H]1CN(C)C(=O)c2ccc(NS(=O)(=O)c3ccc(Oc4ccccc4)cc3)cc2OC[C@H](C)NC[C@@H]1C	2	1.2*	-2	2	-12	FGF22 binding-2=0.17[42 µM];SYPRO no-protein=i
COc1cccc(C#Cc2ccc([C@H]3[C@@H](CO)N4C(=O)CN(C(=O)C5CC5)C[C@H]34)cc2)c1	-3	.	1	-3	.
COc1ccc(C)cc1NC(=O)CNC(c1ccccc1)c1ccccc1	-3	0	2	-7	-1
CSCCC(NS(=O)(=O)c1ccc2c(c1)Cc1cc(S(=O)(=O)NC(CCSC)C(=O)O)ccc1-2)C(=O)O (stereo not given)	6	.	-4	6	7
CSc1ccc(C(=O)NCC2CCN(C(=O)C(=O)c3cc4ccccc4o3)CC2)cc1	.	1.5*	3	.	11	FGF22 binding-2=-0.037;SYPRO no-protein=i
CC(=O)Nc1cc(-c2ccccc2Cl)cn2c(-c3ccc(S(C)(=O)=O)cc3)cnc12	-5	1.7*	-3	.	.	FGF22 binding-2=-0.006;SYPRO no-protein=i
Cc1ccsc1/C=N/NC(=O)c1cccnc1	4	0	4	4	-7
Nc1nonc1-n1nnc(C(=O)N/N=C/c2cccnc2)c1CSc1ccc(Cl)cc1	1	2.7*	0	.	7	FGF22 binding-2=-0.012;SYPRO no-protein=i
O=[N+]([O-])c1cccc(S(=O)(=O)Nc2ccc(-c3ccc(N4CCCC4)nn3)cc2)c1	7	1.6*	-3	6	-10	FGF22 binding-2=-0.071;SYPRO no-protein=i
Cc1nc2ccccc2c2oc(C(=O)NCc3ccc4c(c3)OCO4)cc12	3	11*	-3	0	1	FGF22 binding-2=-4.6[19.5 µM];SYPRO no-protein=6.3µM*
C[C@H](CO)N1C[C@H](C)[C@@H](CN(C)C(=O)OCc2ccccc2)OCc2cn(nn2)CCCC1=O	-2	17*!	-3	-3	1	FGF22 binding-2=0.091;SYPRO no-protein=i
CC(C)c1ccc(NC(=O)Nc2nnc([C@H]3C[C@H](O)[C@@H](CO)O3)s2)cc1	-1	26*	-1	2	-1	FGF22 binding-2=0.057;SYPRO no-protein=i
CN(Cc1nc2ccc(F)cc2[nH]1)Cc1c(C(=O)N(C)C)nc2ccc(Cl)cn12	12	0	1	3	-3
COCC(=O)N1CC[C@@H]2[C@H]1c1cc(C#Cc3ccc(OC)cc3)ccc1N[C@@H]2CO	4	0	1	-8	-8
Cc1cc(C(=O)O/N=C(\N)c2ccncc2)ccc1[N+](=O)[O-]	-3	18*	.	.	-5	FGF22 binding-2=0.21;SYPRO no-protein=i
C/C=C/c1cnc2c(c1)C(=O)N([C@@H](C)CO)C[C@@H](C)[C@H](CN(C)Cc1ccncc1)O2	-1	0	1	.	.
Clc1ccc(Cl)c(OCCN2CCOCC2)c1	.	.	.	2	-4
COc1ccccc1N(C)S(=O)(=O)c1ccc(C(=O)Nc2ccc(C(N)=O)cc2)cc1	-3	1.7*	2	-7	0	FGF22 binding-2=-0.094;SYPRO no-protein=i
CCn1c2ccccc2c2cc(/C=N/NC(=O)c3ccncc3)ccc21	6	1.5*	-4	.	9	FGF22 binding-2=0.13;SYPRO no-protein=i
O=C(Nc1ccc2c(c1)OCO2)c1ccc(NC2CC2)c([N+](=O)[O-])c1	-4	1.6*	2	.	5	FGF22 binding-2=0.6;SYPRO no-protein=i
O=C(NCc1ccccc1Cl)[C@H]1[C@H](CO)[C@H]2Cn3c(cccc3=O)[C@H]2N1C(=O)C1CCCC1	4	-1	2	.	.
CCOc1ccc(N(Cc2ccc(OC)cc2)C(=O)c2ccco2)cc1	0	0	-1	-3	.
C[C@H]1CN([C@@H](C)CO)C(=O)c2cc(NS(=O)(=O)c3ccccc3)ccc2O[C@@H]1CN(C)C	3	1.4*	0	-6	.	FGF22 binding-2=0.038;SYPRO no-protein=i
SMILES	SIRT5 block	FGF22 binding-1	ERAP1 inh	PGC1a acetyl inh	FN deposition inh	others
CS(=O)(=O)N1[C@@H]2c3ccc(-c4ccc(F)cc4)c(=O)n3C[C@H]1[C@H](CO)[C@H]2C(=O)N1CCOCC1	-45	0	.	.	.
CCCNC(=O)Nc1ccc2c(c1)C(=O)N(C)[C@@H]1CC[C@@H](CC(=O)NC3CCC3)O[C@H]1CO2	.	0	.	5	10
Cc1[nH][nH]c(=O)c1C=NCc1cccs1	1	43	-1	.	-27
Cc1ccccc1NC(=S)Nn1cnnc1	-1	0	5	.	-5
CNC(=O)CSc1nc2cccnc2n1C1CCCCC1	-3	0	2	1	1
CCOC(=O)C1(Cc2ccccc2)CCN(Cc2cnn(C(C)C)c2)CC1	.	0	-1	-9	10
C[C@@H]1CN([C@H](C)CO)C(=O)c2cc(NC(=O)CCC(F)(F)F)ccc2O[C@@H](C)CCCCO[C@@H]1CN(C)C(=O)C1CCCCC1	0	1	-1	-2	.
COc1ccc([Si](C)(C)[C@@H]2[C@@H](CC(=O)N3Cc4ccccc4C[C@H]3CO)O[C@]3(C(=O)N(Cc4ccc(I)cc4)c4ccccc43)[C@H]2C)cc1	5	0	-1	.	.
COc1cccc(C#Cc2ccc([C@H]3[C@H]4CN(S(=O)(=O)c5ccccc5C)CC(=O)N4[C@H]3CO)cc2)c1	.	1.4*	2	7	.	FGF22 binding-2=-0.078;SYPRO no-protein=i
CC1CCN(Cc2c(C(=O)N/N=C/c3ccc(OC(C)C)cc3)nnn2-c2nonc2N)CC1	2	1.5*	-6	10	8	FGF22 binding-2=-0.12;SYPRO no-protein=i
COc1ccc(S(=O)(=O)N[C@H]2C=C[C@H](CC(=O)N3CCc4ccccc4C3)O[C@H]2CO)cc1	-4	0	2	-6	-3
O=C(Nc1cccc(F)c1)N1CC(=O)N2[C@@H](CO)[C@@H](c3ccc(Br)cc3)[C@@H]2C1	-3	1.3*	1	14	.	FGF22 binding-2=0.25[42 µM];SYPRO no-protein=i
C[C@@H]1CN([C@@H](C)CO)S(=O)(=O)c2ccc(C#C[C@@H](C)O)cc2O[C@H]1CN(C)C	0	0	0	9	-12
CC(C)C#Cc1ccc([C@H]2[C@@H](CO)N3C(=O)CN(C(=O)C4CCCCC4)C[C@@H]23)cc1	1	1.9*	0	-6	.	FGF22 binding-2=0.24;SYPRO no-protein=i
